Data from ChEMBL document CHEMBL2057155, “Synthesis of betulinic acid derivatives as entry inhibitors against HIV-1 and bevirimat-resistant HIV-1 variants” (Bioorg Med Chem Lett, 2012).

Legend:
[1] = Cytotoxicity against human TZM-bl assessed as cell viability at 4 uM after 2 days; type: cell-based; conditions: 48 h
Procedure, shortened: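 Toxicity to TZM-bl cells was checked within the single-cycle infection assay at 4 μM.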

[2] = test system: Human immunodeficiency virus 1; assay: Antiviral activity against HIV1 NL4-3 infected in human TZM-bl cells assessed as reduction in luciferase gene expression by luminescence assay; type: functional, organism-based; conditions: Human immunodeficiency virus 1, NL4-3, TZM-bl
Procedure, shortened: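 Single-cycle HIV-1 NL4-3 infection of TZM-bl cells; HIV-1 tat-driven luciferase expression after viral entry read as the measure of inhibition. […] control is NL4-3 infection without compound. Values are the mean of two or more independent experiments with standard deviation.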

| Compound | Activity [1] | EC50 [2] [nM] |
| --- | --- | --- |
| C=C(C)[C@@H]1CC[C@]2(C(=O)NCCCCCCCCCNC(=O)[C@H](C)NC(=O)OC(C)(C)C)CC[C@]3(C)[C@H](CC[C@@H]4[C@@]5(C)CC[C@H](O)C(C)(C)[C@@H]5CC[C@]43C)[C@@H]12 | Non-toxic | > 4000 |
| C=C(C)[C@@H]1CC[C@]2(C(=O)NCCCCCCCCC(=O)NCCC#N)CC[C@]3(C)[C@H](CC[C@@H]4[C@@]5(C)CC[C@H](O)C(C)(C)[C@@H]5CC[C@]43C)[C@@H]12 | Non-toxic | 340 |
| C=C(C)[C@@H]1CC[C@]2(C(=O)NCCCCCCCCC(=O)NCC#N)CC[C@]3(C)[C@H](CC[C@@H]4[C@@]5(C)CC[C@H](O)C(C)(C)[C@@H]5CC[C@]43C)[C@@H]12 | Non-toxic | 440 |
| C=C(C)[C@@H]1CC[C@]2(C(=O)NCCCCCCCCC(=O)N[C@@H](CC(C)C)C(=O)OC)CC[C@]3(C)[C@H](CC[C@@H]4[C@@]5(C)CC[C@H](O)C(C)(C)[C@@H]5CC[C@]43C)[C@@H]12 | Non-toxic | 160 |
| C=C(C)[C@@H]1CC[C@]2(C(=O)NCCCCCCC(=O)N[C@@H](CCC(N)=O)C(=O)OC)CC[C@]3(C)[C@H](CC[C@@H]4[C@@]5(C)CC[C@H](O)C(C)(C)[C@@H]5CC[C@]43C)[C@@H]12 | Non-toxic | > 4000 |
| C=C(C)[C@@H]1CC[C@]2(C(=O)NCCCCCCCCNC(=O)[C@H](CCC(N)=O)NC(=O)OC(C)(C)C)CC[C@]3(C)[C@H](CC[C@@H]4[C@@]5(C)CC[C@H](O)C(C)(C)[C@@H]5CC[C@]43C)[C@@H]12 | Non-toxic | 60 |
| C=C(C)[C@@H]1CC[C@]2(C(=O)NCCCCC/C=C(/F)C(=O)O)CC[C@]3(C)[C@H](CC[C@@H]4[C@@]5(C)CC[C@H](O)C(C)(C)[C@@H]5CC[C@]43C)[C@@H]12 | Non-toxic | > 4000 |
| C=C(C)[C@@H]1CC[C@]2(C(=O)NCCCCCCCCNC(=O)[C@@H](NC(=O)OC(C)(C)C)C(C)C)CC[C@]3(C)[C@H](CC[C@@H]4[C@@]5(C)CC[C@H](O)C(C)(C)[C@@H]5CC[C@]43C)[C@@H]12 | Non-toxic | 2430 |
| C=C(C)[C@@H]1CC[C@]2(C(=O)NCCCCCCCCC(=O)N[C@H](C(=O)OC)[C@@H](C)CC)CC[C@]3(C)[C@H](CC[C@@H]4[C@@]5(C)CC[C@H](O)C(C)(C)[C@@H]5CC[C@]43C)[C@@H]12 | Non-toxic | 140 |
| C=C(C)[C@@H]1CC[C@]2(C(=O)NCCCCCCCCC(=O)N3CCC[C@H]3C(=O)OC)CC[C@]3(C)[C@H](CC[C@@H]4[C@@]5(C)CC[C@H](O)C(C)(C)[C@@H]5CC[C@]43C)[C@@H]12 | Non-toxic | 160 |
| C=C(C)[C@@H]1CC[C@]2(C(=O)NCCCCCCCCCNC(=O)[C@H](CCC(N)=O)NC(=O)OC(C)(C)C)CC[C@]3(C)[C@H](CC[C@@H]4[C@@]5(C)CC[C@H](O)C(C)(C)[C@@H]5CC[C@]43C)[C@@H]12 | Non-toxic | 120 |
| C=C(C)[C@@H]1CC[C@]2(C(=O)NCCOCCOCCNC(C)=O)CC[C@]3(C)[C@H](CC[C@@H]4[C@@]5(C)CC[C@H](O)C(C)(C)[C@@H]5CC[C@]43C)[C@@H]12 | Non-toxic | > 4000 |
| C=C(C)[C@@H]1CC[C@]2(C(=O)NCCOCCOCCNC(=O)C(C)C)CC[C@]3(C)[C@H](CC[C@@H]4[C@@]5(C)CC[C@H](O)C(C)(C)[C@@H]5CC[C@]43C)[C@@H]12 | Non-toxic | > 4000 |
| C=C(C)[C@@H]1CC[C@]2(C(=O)NCCCCC/C=C/C(=O)NCC(=O)O)CC[C@]3(C)[C@H](CC[C@@H]4[C@@]5(C)CC[C@H](O)C(C)(C)[C@@H]5CC[C@]43C)[C@@H]12 | Non-toxic | 150 |
